Activity calls are given as the source filed them. The calls are words filed in the database; no cut-off is given here.
Tests used:
Cannabinoid receptor 2 = Cannabinoid receptor 2 (Homo sapiens, UniProt P34972); experiment: Displacement of [3H]CP-55940 from human recombinant CB2 receptor expressed in HEK293 cells; type: cell-based
Cannabinoid receptor 1 = Cannabinoid receptor 1 (Homo sapiens, UniProt P21554); experiment: Displacement of [3H]CP-55940 from human recombinant CB1 receptor expressed in HEK293 cells; type: cell-based
Cannabinoid receptor 1, sequence (P21554 whole entry): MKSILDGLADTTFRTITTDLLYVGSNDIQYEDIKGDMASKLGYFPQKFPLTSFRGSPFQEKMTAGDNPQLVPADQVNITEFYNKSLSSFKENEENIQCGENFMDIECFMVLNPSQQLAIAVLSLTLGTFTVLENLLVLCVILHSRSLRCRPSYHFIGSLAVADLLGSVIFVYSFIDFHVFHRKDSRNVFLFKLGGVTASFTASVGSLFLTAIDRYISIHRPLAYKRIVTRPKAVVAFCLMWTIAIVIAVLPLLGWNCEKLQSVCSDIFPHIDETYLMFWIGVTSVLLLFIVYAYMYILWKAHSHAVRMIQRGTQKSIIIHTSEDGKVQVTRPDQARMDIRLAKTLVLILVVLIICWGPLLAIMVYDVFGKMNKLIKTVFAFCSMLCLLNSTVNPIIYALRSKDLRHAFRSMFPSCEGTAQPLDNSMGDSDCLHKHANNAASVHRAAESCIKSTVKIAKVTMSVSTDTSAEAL

Jurkat [1] = experiment: Cytotoxicity against human Jurkat cells at 10 uM after 48 hrs by WST1 assay in presence of AM630; type: functional, cell-based
In short: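 Jurkat cells (2 × 10⁴ per well) in serum-free medium, after 2 h, exposed to compound (10 µM) together with CB2 antagonist AM630 (1 µM) for 48 h. Viability by WST-1 (60 min, 37 °C, A450) against solvent controls. Two experiments in triplicate.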

[2] = Cytotoxicity against human U87MG cells at 10 uM after 48 hrs by WST1 assay; type: functional, U-87MG ATCC
In short: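 U87MG cells (4 × 10³ per well) in serum-free medium, attached 24 h, then exposed to compound at 10 µM for 48 h (DMSO stock diluted in medium). Viability inhibition by WST-1 (60 min, 37 °C, A450) compared with solvent-treated controls.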

Jurkat [3] = experiment: Cytotoxicity against human Jurkat cells after 48 hrs by WST1 assay; type: functional, cell-based
In short: (§1)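 Jurkat (2 × 10⁴ per well, 2 h settling) or U87MG (4 × 10³ per well, 24 h attachment) cells in serum-free medium. Exposed to compound (0.1-10 µM; DMSO stocks diluted in medium) for 48 h. Viability read by WST-1 (60 min, 37 °C, A450) against solvent controls, blank-subtracted. IC50 is the concentration giving 50% of control absorbance. Three experiments in triplicate.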

[4] = Cytotoxicity against human U87MG cells after 48 hrs by WST1 assay; type: functional, cell-based; settings: u-87mg atcc; in short: as §1

Cannabinoid receptor 2, sequence (P34972 whole entry): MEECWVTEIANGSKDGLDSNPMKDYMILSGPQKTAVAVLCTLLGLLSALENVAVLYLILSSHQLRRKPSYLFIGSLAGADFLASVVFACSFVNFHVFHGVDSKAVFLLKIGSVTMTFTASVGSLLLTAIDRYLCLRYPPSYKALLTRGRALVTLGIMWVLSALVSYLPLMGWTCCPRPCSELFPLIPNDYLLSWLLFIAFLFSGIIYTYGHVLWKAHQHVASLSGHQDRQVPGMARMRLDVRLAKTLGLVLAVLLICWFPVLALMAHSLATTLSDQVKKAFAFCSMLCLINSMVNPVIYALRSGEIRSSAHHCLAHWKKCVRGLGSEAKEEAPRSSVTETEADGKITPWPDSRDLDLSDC

Row | Compound | Ki (Cannabinoid receptor 2) | Ki (Cannabinoid receptor 1) | other results
1 | O=C(NC1CCCCC1)c1cc2cccnc2n(Cc2ccccc2)c1=O | 0.031 µM | 0.56 µM | 
2 | C[C@H]1CC[C@@H](NC(=O)c2cc3cccnc3n(Cc3ccccc3)c2=O)CC1 | 0.0058 µM | 1.52 µM | 
3 | O=C(NC1CCCCC1)c1cc2cccnc2n(CCN2CCOCC2)c1=O | 0.0079 µM | 0.56 µM | 
4 | O=C(NC1CCCCC1)c1cc2cccnc2n(Cc2ccc(F)cc2)c1=O | 0.0022 µM | 0.056 µM | 
5 | O=C(NC1CCCCCC1)c1cc2cccnc2n(Cc2ccc(F)cc2)c1=O | 0.0007 µM | 0.0096 µM | 
6 | COc1ccc(C(=O)c2c(C)n(CCN3CCOCC3)c3cc(I)ccc23)cc1 |  |  | Activity (Jurkat [1]): inactive
7 | O=C(NC1CCCCCC1)c1cc2cccnc2n(Cc2ccccc2)c1=O | 0.022 µM | 0.96 µM | 
8 | O=C(NC1CCCCCC1)c1cc2cccnc2n(CCN2CCOCC2)c1=O | 0.003 µM | 0.018 µM | 
9 | CCCCn1c(=O)c(C(=O)NC2CCCCC2)cc2cccnc21 | 0.07 µM | 5.6 µM | 
10 | CC1CCC(NC(=O)c2cc3cccnc3n(CCN3CCOCC3)c2=O)CC1 (centres undefined) | 0.0019 µM | 1 µM | 
11 | CC1CCC(NC(=O)c2cc3cccnc3n(Cc3ccc(F)cc3)c2=O)CC1 (centres undefined) | 0.0009 µM | 0.2 µM | 
12 | C[C@H]1CC[C@H](NC(=O)c2cc3cccnc3n(Cc3ccc(F)cc3)c2=O)CC1 | 0.009 µM | 0.3 µM | 
13 | C[C@H]1CC[C@H](NC(=O)c2cc3cccnc3n(Cc3ccccc3)c2=O)CC1 | 0.0398 µM | 5.25 µM | 
14 | C[C@H]1CC[C@@H](NC(=O)c2cc3cccnc3n(Cc3ccc(F)cc3)c2=O)CC1 | 0.0007 µM | 0.2 µM | 
15 | CCCC(C)(C)c1ccc2c(c1)OC(C)(C)[C@@H]1CC=C(C)C[C@@H]21 | 0.003 µM |  | 
16 | CCCn1c(C)c(C(=O)c2cccc3ccccc23)c2ccccc21 |  |  | Activity [2]: 20%; IC50 (Jurkat [3]): 9.6 µM; IC50 [4]: Not Active
17 | O=C(NCCc1ccc(F)cc1)c1cc2cccnc2n(Cc2ccccc2)c1=O | 0.0698 µM | 6.95 µM | 
18 | CC1CCC(NC(=O)c2cc3cccnc3n(Cc3ccccc3)c2=O)CC1 (centres undefined) | 0.0078 µM | 1.6 µM | Activity [2]: 20%; Activity (Jurkat [3]): Dose-dependent effect; IC50 (Jurkat [3]): 5.98 µM; IC50 [4]: Not Active

From ChEMBL document CHEMBL1136929 (J Med Chem, 2009)
